Drawing on ChEMBL document CHEMBL1137280, “Synthesis and structure-activity studies of novel benzocycloheptanone oxazolidinone antibacterial agents” (Bioorg Med Chem Lett, 2006), this text covers IC50 and MIC for 25 molecules.

≈ marks a conversion by molar mass, not a printed value.

Assay type in all cases: functional
The test system of one test is Escherichia coli. As to the kind of experiment: Antibacterial activity against Escherichia coli by transcription and translation assay. In a few lines: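 Coupled in vitro transcription and translation system from Escherichia coli with a luciferase reporter; inhibition is read as loss of luciferase signal.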
The next test relates to Staphylococcus aureus. As to the kind of experiment: Antibacterial activity against Staphylococcus aureus UC-76 SA-1. In a few lines: (§1)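 MIC determined by broth microdilution following Clinical and Laboratory Standards Institute (formerly NCCLS) guidelines, across a panel of Gram-positive and fastidious Gram-negative organisms.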
A further test concerns Streptococcus pneumoniae. Description: Antibacterial activity against Streptococcus pneumoniae SVI SP-3. In a few lines: as §1
The subject of a further test is Enterococcus faecalis. As to the kind of experiment: Antibacterial activity against Enterococcus faecalis MGH-2 EF1-1. The method in brief:
as §1

The next test deals with Haemophilus influenzae. As to the kind of experiment: Antibacterial activity against Haemophilus influenzae HI3542. To be noted: HI-3542. The method in brief: as §1
In another test the test system is Moraxella catarrhalis. Description: Antibacterial activity against Moraxella catarrhalis BC-3531. In a few lines: as §1
In another test the test system is Streptococcus pyogenes. Description: Antibacterial activity against Streptococcus pyogenes C-203. The method in brief: as §1

Regarding `CC(=O)NC[C@H]1CN(c2ccc3c(c2)CCC/C(=C\c2ccc(S(C)(=O)=O)cc2)C3=O)C(=O)O1`, in the test on Escherichia coli, 2.8 µM corresponded to half-maximal inhibition (IC50). For the same molecule, the MIC against Staphylococcus aureus was 1 µg/mL (≈ 2.07 µM); in the test on Streptococcus pneumoniae, 0.25 µg/mL (≈ 0.518 µM); against Enterococcus faecalis, 0.5 µg/mL (≈ 1.04 µM); in the test on Haemophilus influenzae it was 16 µg/mL (≈ 33.2 µM); against Moraxella catarrhalis it was 4 µg/mL (≈ 8.29 µM).

In turn, `CC(=O)NC[C@H]1CN(c2ccc3c(c2)CCCCCC3=O)C(=O)O1` gave an IC50 in the test on Escherichia coli of 5.9 µM. Moreover, the MIC with Staphylococcus aureus was determined as 4 µg/mL (≈ 12.1 µM); with Streptococcus pneumoniae it was 4 µg/mL (≈ 12.1 µM); with Streptococcus pyogenes, 2 µg/mL (≈ 6.05 µM); in the test on Enterococcus faecalis, 8 µg/mL (≈ 24.2 µM).

Regarding `CC(=O)NC[C@H]1CN(c2cc3c(cc2F)C(=O)CCCC3)C(=O)O1`, in the test with Escherichia coli, it took 90 µM to reach half-maximal inhibition (IC50). For the same molecule, the MIC in the test on Staphylococcus aureus came out at 64 µg/mL (≈ 191 µM); in the test with Streptococcus pneumoniae it was 32 µg/mL (≈ 95.7 µM); in the test with Streptococcus pyogenes, 32 µg/mL (≈ 95.7 µM); in the test on Enterococcus faecalis, 64 µg/mL (≈ 191 µM).

Turning to `CC(=O)NC[C@H]1CN(c2ccc3c(c2)CCC/C(=C\c2ccccc2)C3=O)C(=O)O1`, the IC50 in the test on Escherichia coli came out at 2.7 µM. For the same molecule, the MIC against Staphylococcus aureus was 1 µg/mL (≈ 2.47 µM); in the test on Streptococcus pneumoniae, 0.25 µg/mL (≈ 0.618 µM); with Enterococcus faecalis it was 0.5 µg/mL (≈ 1.24 µM); against Haemophilus influenzae, 16 µg/mL (≈ 39.6 µM); against Moraxella catarrhalis it was 4 µg/mL (≈ 9.89 µM).

In turn, `CC(=O)NC[C@H]1CN(c2cnc3c(c2)CCCCC3=O)C(=O)O1` registered an IC50 with Escherichia coli of 13 µM. The MIC in the test on Staphylococcus aureus came to 8 µg/mL (≈ 25.2 µM); with Streptococcus pneumoniae it was 16 µg/mL (≈ 50.4 µM); in the test on Streptococcus pyogenes, 4 µg/mL (≈ 12.6 µM); against Enterococcus faecalis, 8 µg/mL (≈ 25.2 µM).

Molecule `CC(=O)NC[C@H]1CN(c2ccc3c(c2)CCC/C(=C\c2ccsc2)C3=O)C(=O)O1` returned an IC50 with Escherichia coli of 1.1 µM. Also, the MIC in the test on Staphylococcus aureus worked out at 2 µg/mL (≈ 4.87 µM); with Streptococcus pneumoniae, 0.125 µg/mL (≈ 0.305 µM); with Enterococcus faecalis, 0.5 µg/mL (≈ 1.22 µM); in the test with Haemophilus influenzae it was 2 µg/mL (≈ 4.87 µM); against Moraxella catarrhalis, 1 µg/mL (≈ 2.44 µM).

In the case of `CC(=O)NC[C@H]1CN(c2ccc3c(c2)CCC/C(=C\c2ccc(F)cc2)C3=O)C(=O)O1`, the IC50 in the test with Escherichia coli came out at 2.7 µM. The MIC in the test with Staphylococcus aureus is 0.5 µg/mL (≈ 1.18 µM); in the test on Streptococcus pneumoniae, 0.25 µg/mL (≈ 0.592 µM); in the test on Enterococcus faecalis, 0.5 µg/mL (≈ 1.18 µM); against Haemophilus influenzae it was 2 µg/mL (≈ 4.73 µM); against Moraxella catarrhalis it was 2 µg/mL (≈ 4.73 µM).

For `CC(=O)NC[C@H]1CN(c2cc(F)c3c(c2F)CCCCC3=O)C(=O)O1`, it took 14 µM to reach half-maximal inhibition with Escherichia coli (IC50). The MIC in the test on Staphylococcus aureus was found to be 32 µg/mL (≈ 90.8 µM); with Streptococcus pneumoniae, 8 µg/mL (≈ 22.7 µM); in the test on Streptococcus pyogenes, 16 µg/mL (≈ 45.4 µM); in the test on Enterococcus faecalis, 16 µg/mL (≈ 45.4 µM).

As to `CC(=O)NC[C@H]1CN(c2cc(F)c3c(c2)CCCC=C3)C(=O)O1`, the IC50 with Escherichia coli is 9.3 µM. Besides, the MIC is 2 µg/mL (≈ 6.28 µM) in the test on Staphylococcus aureus, 1 µg/mL (≈ 3.14 µM) against Streptococcus pneumoniae, 1 µg/mL (≈ 3.14 µM) in the test with Streptococcus pyogenes and 2 µg/mL (≈ 6.28 µM) in the test on Enterococcus faecalis.

On to `CC(=O)NC[C@H]1CN(c2ccc3c(c2)CCC/C(=C\c2cccn2C)C3=O)C(=O)O1`, for which the IC50 with Escherichia coli was 1.6 µM. The MIC in the test with Staphylococcus aureus turned out to be 1 µg/mL (≈ 2.45 µM); in the test on Streptococcus pneumoniae, 0.25 µg/mL (≈ 0.614 µM); against Enterococcus faecalis, 0.5 µg/mL (≈ 1.23 µM); against Haemophilus influenzae it was 16 µg/mL (≈ 39.3 µM); in the test on Moraxella catarrhalis, 4 µg/mL (≈ 9.82 µM).

Regarding `CC(=O)NC[C@H]1CN(c2ccc(N3CCOCC3)c(F)c2)C(=O)O1` [LINEZOLID], 3.3 µM corresponded to half-maximal inhibition in the test with Escherichia coli (IC50). Moreover, the values for the MIC in the test on Streptococcus pyogenes and in the test on Haemophilus influenzae were 1 µg/mL (≈ 2.96 µM) and 16 µg/mL (≈ 47.4 µM), respectively.

`CC(=O)NC[C@H]1CN(c2ccc3c(c2)CCCC=C3)C(=O)O1` showed an IC50 with Escherichia coli of 1.3 µM. In addition, the MIC against Staphylococcus aureus worked out at 1 µg/mL (≈ 3.33 µM); in the test with Streptococcus pneumoniae it was 0.5 µg/mL (≈ 1.66 µM); with Streptococcus pyogenes, 0.5 µg/mL (≈ 1.66 µM); in the test on Enterococcus faecalis, 1 µg/mL (≈ 3.33 µM).

The molecule `CC(=O)NC[C@H]1CN(c2ccc3c(c2)CCC/C(=C\c2ccc(CCO)cc2)C3=O)C(=O)O1` gave an IC50 in the test with Escherichia coli of 2.6 µM. For the same molecule, the MIC turned out to be 1 µg/mL (≈ 2.23 µM) against Staphylococcus aureus; 0.25 µg/mL (≈ 0.557 µM) in the test on Streptococcus pneumoniae; 0.5 µg/mL (≈ 1.11 µM) in the test with Enterococcus faecalis; 16 µg/mL (≈ 35.7 µM) in the test on Haemophilus influenzae; 4 µg/mL (≈ 8.92 µM) in the test on Moraxella catarrhalis.

For the molecule `CC(=O)NC[C@H]1CN(c2ccc(C(C)=O)cc2)C(=O)O1` [DUP-721], the midpoint of inhibition with Escherichia coli, the IC50, lay at 7.5 µM. Besides, the MIC in the test with Staphylococcus aureus was 2 µg/mL (≈ 7.24 µM); in the test on Streptococcus pneumoniae, 2 µg/mL (≈ 7.24 µM); in the test with Streptococcus pyogenes, 1 µg/mL (≈ 3.62 µM); against Enterococcus faecalis it was 2 µg/mL (≈ 7.24 µM).

`CC(=O)NC[C@H]1CN(c2ccc3c(c2)CCC/C(=C\c2ccncc2)C3=O)C(=O)O1` showed an IC50 in the test on Escherichia coli of 1.7 µM. For the same molecule, the MIC against Staphylococcus aureus was found to be 1 µg/mL (≈ 2.47 µM); in the test on Streptococcus pneumoniae it was 0.5 µg/mL (≈ 1.23 µM); with Enterococcus faecalis it was 1 µg/mL (≈ 2.47 µM); in the test with Haemophilus influenzae it was 16 µg/mL (≈ 39.5 µM); in the test on Moraxella catarrhalis it was 8 µg/mL (≈ 19.7 µM).

The molecule `CC(=O)NC[C@H]1CN(c2ccc3c(c2)C(=O)CCC3)C(=O)O1` returned an IC50 in the test with Escherichia coli of 4 µM. Besides, the MIC is 32 µg/mL (≈ 106 µM) in the test with Staphylococcus aureus, 8 µg/mL (≈ 26.5 µM) in the test on Streptococcus pneumoniae, 16 µg/mL (≈ 52.9 µM) with Streptococcus pyogenes and 16 µg/mL (≈ 52.9 µM) against Enterococcus faecalis.

As to `CC(=O)NC[C@H]1CN(c2ccc3c(c2)CCC/C(=C\c2ccc(OCCN(C)C)cc2)C3=O)C(=O)O1`, the IC50 with Escherichia coli stood at 1.5 µM. The MIC stood at 2 µg/mL (≈ 4.07 µM) against Staphylococcus aureus; 0.25 µg/mL (≈ 0.509 µM) in the test with Streptococcus pneumoniae; 2 µg/mL (≈ 4.07 µM) in the test with Enterococcus faecalis; 32 µg/mL (≈ 65.1 µM) in the test on Haemophilus influenzae; 8 µg/mL (≈ 16.3 µM) against Moraxella catarrhalis.

For `CC(=O)NC[C@H]1CN(c2ccc3c(c2)CCC/C(=C\c2ccc(OCCCN(C)C)cc2)C3=O)C(=O)O1`, in the test on Escherichia coli, inhibition was half-maximal at 1.2 µM (IC50). In addition, the MIC worked out at 1 µg/mL (≈ 1.98 µM) against Staphylococcus aureus; 0.125 µg/mL (≈ 0.247 µM) with Streptococcus pneumoniae; 0.5 µg/mL (≈ 0.989 µM) against Enterococcus faecalis; 16 µg/mL (≈ 31.6 µM) in the test with Haemophilus influenzae; 4 µg/mL (≈ 7.91 µM) with Moraxella catarrhalis.

`CC(=O)NC[C@H]1CN(c2ccc3c(c2)CCCCC3=O)C(=O)O1` displayed an IC50 with Escherichia coli of 3.9 µM. In addition, the MIC in the test on Staphylococcus aureus turned out to be 1 µg/mL (≈ 3.16 µM); against Streptococcus pneumoniae it was 0.5 µg/mL (≈ 1.58 µM); against Streptococcus pyogenes, 0.5 µg/mL (≈ 1.58 µM); in the test on Enterococcus faecalis, 0.5 µg/mL (≈ 1.58 µM).

`CC(=O)NC[C@H]1CN(c2ccc3c(c2)CCC3=O)C(=O)O1` [PNU-82965] had an IC50 in the test on Escherichia coli of 21 µM. In addition, the MIC in the test on Staphylococcus aureus was 8 µg/mL (≈ 27.7 µM); in the test with Streptococcus pneumoniae it was 2 µg/mL (≈ 6.94 µM); with Streptococcus pyogenes, 2 µg/mL (≈ 6.94 µM); against Enterococcus faecalis it was 8 µg/mL (≈ 27.7 µM).

`CC(=O)NC[C@H]1CN(c2ccc3c(c2)CCC/C(=C\c2cccc(C#N)c2)C3=O)C(=O)O1`: in the test with Escherichia coli, half-maximal inhibition (IC50) was put at 1.7 µM. The MIC was 0.5 µg/mL (≈ 1.16 µM) in the test on Staphylococcus aureus; 0.25 µg/mL (≈ 0.582 µM) in the test with Streptococcus pneumoniae; 0.25 µg/mL (≈ 0.582 µM) in the test with Enterococcus faecalis; 32 µg/mL (≈ 74.5 µM) with Haemophilus influenzae; 2 µg/mL (≈ 4.66 µM) against Moraxella catarrhalis.

`CC(=O)NC[C@H]1CN(c2cc(F)c3c(c2)CCCCC3=O)C(=O)O1` registered an IC50 in the test on Escherichia coli of 9.4 µM. The MIC was found to be 8 µg/mL (≈ 23.9 µM) against Staphylococcus aureus, 2 µg/mL (≈ 5.98 µM) against Streptococcus pneumoniae, 2 µg/mL (≈ 5.98 µM) against Streptococcus pyogenes and 4 µg/mL (≈ 12 µM) with Enterococcus faecalis.

In the test with Escherichia coli, `CC(=O)NC[C@H]1CN(c2ccc3c(c2F)CCCCC3=O)C(=O)O1` returned an IC50 of 8.9 µM. Further, the MIC was 16 µg/mL (≈ 47.9 µM) against Staphylococcus aureus, 4 µg/mL (≈ 12 µM) against Streptococcus pneumoniae, 8 µg/mL (≈ 23.9 µM) in the test on Streptococcus pyogenes and 8 µg/mL (≈ 23.9 µM) in the test on Enterococcus faecalis.

`CC(=O)NC[C@H]1CN(c2ccc3c(c2)CCCCC3)C(=O)O1` gave an IC50 with Escherichia coli of 8 µM. Besides, the MIC is 64 µg/mL (≈ 212 µM) against Staphylococcus aureus, 8 µg/mL (≈ 26.5 µM) in the test with Streptococcus pneumoniae, 2 µg/mL (≈ 6.61 µM) in the test on Streptococcus pyogenes and more than 64 µg/mL with Enterococcus faecalis.

In the test with Escherichia coli, `CC(=O)NC[C@H]1CN(c2ccc3c(c2)CCC/C(=C\c2ccc(O)cc2)C3=O)C(=O)O1` showed an IC50 of 0.95 µM. The MIC with Staphylococcus aureus turned out to be 0.5 µg/mL (≈ 1.19 µM); in the test with Streptococcus pneumoniae, 0.125 µg/mL (≈ 0.297 µM); in the test with Enterococcus faecalis it was 0.5 µg/mL (≈ 1.19 µM); in the test on Haemophilus influenzae, 8 µg/mL (≈ 19 µM); against Moraxella catarrhalis it was 2 µg/mL (≈ 4.76 µM).
